Measured values reported in article PMC11624666 (Drug Design, Development and Therapy, 2024).
Where two headings read alike, the source gives them in different places.

How the values were obtained:
[1] = six clinical pharmacology studies; cited from earlier work
Effect of food: fed = assay type: in vivo, healthy Chinese male subjects; conditions: 150 mg; P < 0.05
[2] = ref summary of product characteristics of olaparib; cited from earlier work
[3] = Chinese patients, cited from earlier work
[4] = assay type: in vivo, healthy Chinese male subjects; conditions: male, human, plasma, po, 150 mg
In short: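 Two-sequence (TR/RT), two-period randomised crossover in 44 healthy males (18–50 y, BMI 19–26 kg/m2, ≥50 kg) with a 7-day washout. Each period: single oral 150 mg tablet (test or reference) under fasting, with fasting kept ≥4 h post-dose. Plasma spun at 1700 g, 10 min, 2–8°C, stored at −80°C. Assay: protein precipitation, HPLC-MS/MS, positive ion mode, calibration 10.0–5000 ng/mL.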

[5] = FDA Adverse Event Reporting System, cited from earlier work
[6] = patients; cited from earlier work
[7] = Safety monitoring over Part A, Part B and Part C; assay type: in vivo; conditions: healthy Chinese male subjects, single dose 100 mg or 150 mg
In short: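 Single oral dose in a randomized two-sequence (TR/RT) crossover, two periods, 7-day washout. Part A: 100 mg fasting (n = 14). Part B: 150 mg fasting (n = 44). Part C: 150 mg after a high-fat breakfast (n = 44). TEAEs, both subject-reported and investigator-observed including lab values, were collected throughout and graded by CTCAE 5.0. Monitoring covered physical exams, vital signs, laboratory tests, 12-lead ECG and CT scans.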

[8] = Japanese patients, 300 mg single dosing; cited from earlier work
[9] = previous studies; cited from earlier work

| difference in Tmax, fed vs fasting state (Effect of food: fed) | Tmax [4] | half-life [4] | Compound | tolerability in healthy individuals [1] | Tmax delayed by high-fat, high-calorie meal [2] | mean AUC increased by high-fat, high-calorie meal [2] | arithmetic mean t1/2 ([3]; 100 mg single dosing) | median Tmax ([3]; 100 mg single dosing) | arithmetic mean t1/2 ([3]; 300 mg single dosing) | adverse events received related to olaparib ([5]; 2008 through first quarter of 2023) | adverse events connected to genotoxicity [5] | first nausea, time after treatment initiation [6] | first vomiting, time after treatment initiation [6] | median time to first occurrence of anemia [6] | tolerability [7] | arithmetic mean t1/2 [8] | median Tmax [8] | inter-individual variation in the AUC [9] |
| --- | --- | --- | --- | --- | --- | --- | --- | --- | --- | --- | --- | --- | --- | --- | --- | --- | --- | --- |
|  |  |  | O=C(c1cc(Cc2n[nH]c(=O)c3ccccc23)ccc1F)N1CCn2nc(C(F)(F)F)nc2C1 [fluzoparib] | well tolerated |  |  |  |  |  |  |  |  |  |  |  |  |  |  |
| significantly prolonged | 1.5 h | 5.94 h | O=C(c1cc(Cc2n[nH]c(=O)c3ccccc23)ccc1F)N1CCN(C(=O)C2CC2)CC1 [olaparib] |  | 2.5 h | approximately 8% | 7.17 h | 1.95 h | 6.52 h | 10,957 | no adverse events | ≤ 1 month | ≤ 2 months | approximately 4 weeks | well tolerated | 9.43 h | 1.98 h | 55–57% |
